# Data taken from ChEMBL document CHEMBL5058577, “EUbOPEN Chemogenomics Library 2 (Multiplex)” (2022).
# Test system: U2OS
# Assay: Multiplex assay against U2OS
# Type: toxicity, cell-based
# Settings: human
# Procedure, shortened: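 Compound was added to live cells that had been stained at seeding with Hoechst33342, BioTracker Green Microtubule Cytoskeleton Dye, MitoTracker Red and Annexin V Alexa Fluor 680, and imaging followed on a CQ1 microscope at 37°C and 5% CO2. CellPathfinder machine-learning gating divided cells into Hoechst high-intensity objects or normal cells, normal cells into healthy, pyknosed or fragmented nuclei, and pyknosed cells into mitotic or apoptotic. Tubulin, mitochondrial-mass and membrane-permeability phenotypes are per cents of healthy-nucleus cells.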
# [1] = 12 h, 1 µM, compound concentration 1 uM, replicate 1
# [2] = 12 h, 1 µM, compound concentration 1 uM, replicate 2
# [3] = 12 h, 10 µM, compound concentration 10 uM, replicate 1
# [4] = 12 h, 10 µM, compound concentration 10 uM, replicate 2
# [5] = 24 h, 1 µM, compound concentration 1 uM, replicate 1
# [6] = 24 h, 1 µM, compound concentration 1 uM, replicate 2
# [7] = 24 h, 10 µM, compound concentration 10 uM, replicate 1
# [8] = 24 h, 10 µM, compound concentration 10 uM, replicate 2
# [9] = 48 h, 1 µM, compound concentration 1 uM, replicate 1
# [10] = 48 h, 1 µM, compound concentration 1 uM, replicate 2
# [11] = 48 h, 10 µM, compound concentration 10 uM, replicate 1
# [12] = 48 h, 10 µM, compound concentration 10 uM, replicate 2
smiles,measurement,setting,value
O=C1[C@H](Cc2ccc(O)cc2)N2C(=O)CCN(C(=O)NCc3ccccc3)[C@H]2CN1Cc1cccc2ccccc12,Population Apoptotic (%),[1],91%
same,Population Fragmented Nuclei (%),[1],13%
same,Population Healthy Nuclei (%),[1],74%
same,Population Hoechst High Intensity Objects (%),[1],4%
same,Population Membrane Permeable-Phenotype (%),[1],4%
same,Population Mitochondria Different-Phenotype (%),[1],1%
same,Population Mitotic Cells (%),[1],8%
same,Population Normal (%),[1],96%
same,Population Pyknosed Nuclei (%),[1],12%
same,Population Tubulin-Different-Phenotype (%),[1],1%
same,Total Cell Count,[1],200
same,Population Apoptotic (%),[2],84%
same,Population Fragmented Nuclei (%),[2],21%
same,Population Healthy Nuclei (%),[2],66%
same,Population Hoechst High Intensity Objects (%),[2],0%
same,Population Membrane Permeable-Phenotype (%),[2],5%
same,Population Mitochondria Different-Phenotype (%),[2],8%
same,Population Mitotic Cells (%),[2],15%
same,Population Normal (%),[2],99%
same,Population Pyknosed Nuclei (%),[2],11%
same,Population Tubulin-Different-Phenotype (%),[2],4%
same,Total Cell Count,[2],113
same,Population Apoptotic (%),[3],60%
same,Population Fragmented Nuclei (%),[3],32%
same,Population Healthy Nuclei (%),[3],50%
same,Population Hoechst High Intensity Objects (%),[3],3%
same,Population Membrane Permeable-Phenotype (%),[3],55%
same,Population Mitochondria Different-Phenotype (%),[3],35%
same,Population Mitotic Cells (%),[3],40%
same,Population Normal (%),[3],96%
same,Population Pyknosed Nuclei (%),[3],17%
same,Population Tubulin-Different-Phenotype (%),[3],55%
same,Total Cell Count,[3],207
same,Population Apoptotic (%),[4],72%
same,Population Fragmented Nuclei (%),[4],19%
same,Population Healthy Nuclei (%),[4],67%
same,Population Hoechst High Intensity Objects (%),[4],6%
same,Population Membrane Permeable-Phenotype (%),[4],38%
same,Population Mitochondria Different-Phenotype (%),[4],47%
same,Population Mitotic Cells (%),[4],27%
same,Population Normal (%),[4],93%
same,Population Pyknosed Nuclei (%),[4],13%
same,Population Tubulin-Different-Phenotype (%),[4],43%
same,Total Cell Count,[4],88
same,Population Apoptotic (%),[5],80%
same,Population Fragmented Nuclei (%),[5],13%
same,Population Healthy Nuclei (%),[5],73%
same,Population Hoechst High Intensity Objects (%),[5],2%
same,Population Membrane Permeable-Phenotype (%),[5],4%
same,Population Mitochondria Different-Phenotype (%),[5],1%
same,Population Mitotic Cells (%),[5],19%
same,Population Normal (%),[5],97%
same,Population Pyknosed Nuclei (%),[5],13%
same,Population Tubulin-Different-Phenotype (%),[5],2%
same,Total Cell Count,[5],242
same,Population Apoptotic (%),[6],88%
same,Population Fragmented Nuclei (%),[6],14%
same,Population Healthy Nuclei (%),[6],71%
same,Population Hoechst High Intensity Objects (%),[6],1%
same,Population Membrane Permeable-Phenotype (%),[6],7%
same,Population Mitochondria Different-Phenotype (%),[6],5%
same,Population Mitotic Cells (%),[6],11%
same,Population Normal (%),[6],98%
same,Population Pyknosed Nuclei (%),[6],14%
same,Population Tubulin-Different-Phenotype (%),[6],4%
same,Total Cell Count,[6],127
same,Population Apoptotic (%),[7],65%
same,Population Fragmented Nuclei (%),[7],34%
same,Population Healthy Nuclei (%),[7],42%
same,Population Hoechst High Intensity Objects (%),[7],3%
same,Population Membrane Permeable-Phenotype (%),[7],25%
same,Population Mitochondria Different-Phenotype (%),[7],23%
same,Population Mitotic Cells (%),[7],34%
same,Population Normal (%),[7],96%
same,Population Pyknosed Nuclei (%),[7],22%
same,Population Tubulin-Different-Phenotype (%),[7],25%
same,Total Cell Count,[7],214
same,Population Apoptotic (%),[8],85%
same,Population Fragmented Nuclei (%),[8],29%
same,Population Healthy Nuclei (%),[8],54%
same,Population Hoechst High Intensity Objects (%),[8],5%
same,Population Membrane Permeable-Phenotype (%),[8],36%
same,Population Mitochondria Different-Phenotype (%),[8],38%
same,Population Mitotic Cells (%),[8],14%
same,Population Normal (%),[8],94%
same,Population Pyknosed Nuclei (%),[8],16%
same,Population Tubulin-Different-Phenotype (%),[8],42%
same,Total Cell Count,[8],91
same,Population Apoptotic (%),[9],81%
same,Population Fragmented Nuclei (%),[9],15%
same,Population Healthy Nuclei (%),[9],73%
same,Population Hoechst High Intensity Objects (%),[9],3%
same,Population Membrane Permeable-Phenotype (%),[9],2%
same,Population Mitochondria Different-Phenotype (%),[9],2%
same,Population Mitotic Cells (%),[9],18%
same,Population Normal (%),[9],96%
same,Population Pyknosed Nuclei (%),[9],11%
same,Population Tubulin-Different-Phenotype (%),[9],3%
same,Total Cell Count,[9],326
same,Population Apoptotic (%),[10],95%
same,Population Fragmented Nuclei (%),[10],16%
same,Population Healthy Nuclei (%),[10],67%
same,Population Hoechst High Intensity Objects (%),[10],5%
same,Population Membrane Permeable-Phenotype (%),[10],3%
same,Population Mitochondria Different-Phenotype (%),[10],0%
same,Population Mitotic Cells (%),[10],4%
same,Population Normal (%),[10],94%
same,Population Pyknosed Nuclei (%),[10],15%
same,Population Tubulin-Different-Phenotype (%),[10],5%
same,Total Cell Count,[10],168
same,Population Apoptotic (%),[11],82%
same,Population Fragmented Nuclei (%),[11],37%
same,Population Healthy Nuclei (%),[11],43%
same,Population Hoechst High Intensity Objects (%),[11],5%
same,Population Membrane Permeable-Phenotype (%),[11],28%
same,Population Mitochondria Different-Phenotype (%),[11],16%
same,Population Mitotic Cells (%),[11],17%
same,Population Normal (%),[11],94%
same,Population Pyknosed Nuclei (%),[11],19%
same,Population Tubulin-Different-Phenotype (%),[11],19%
same,Total Cell Count,[11],252
same,Population Apoptotic (%),[12],81%
same,Population Fragmented Nuclei (%),[12],33%
same,Population Healthy Nuclei (%),[12],46%
same,Population Hoechst High Intensity Objects (%),[12],4%
same,Population Membrane Permeable-Phenotype (%),[12],22%
same,Population Mitochondria Different-Phenotype (%),[12],20%
same,Population Mitotic Cells (%),[12],18%
same,Population Normal (%),[12],95%
same,Population Pyknosed Nuclei (%),[12],20%
same,Population Tubulin-Different-Phenotype (%),[12],18%
same,Total Cell Count,[12],111
